# Results collected from several papers.
# Lines come from different studies, so protocols differ.
# Organism: Severe acute respiratory syndrome coronavirus 2
Structure (SMILES),read-out,mode,technique,cell line,concentration,time,inhibition [%]
CCOC(=O)c1ccc(C#Cc2ccc3c(c2)C(C)(C)CCS3)nc1,viral replication,inhibitor,,Vero C1008,1 µM,,49.9
CN=c1nc(-c2ccc(OC)c(OC)c2)n(-c2ccc(F)cc2)s1,viral replication,inhibitor,qPCR,Vero C1008,50 µM,24 h,21.5
Oc1c(I)cc(Cl)c2cccnc12,viral replication,inhibitor,,Vero C1008,30 µM,,91.8
O=C(O)c1cnc2n1CCc1ccccc1C2=C1CCN(CCc2ccc(OCc3ccc4ccccc4n3)cc2)CC1,viral replication,inhibitor,,Vero C1008,1 µM,,50.3
CC1=C(C/C=C(\C)CC/C=C(\C)Cc2ccc(F)cc2)C(=O)c2ccccc2C1=O,viral replication,inhibitor,,VeroE6/TMPRSS2,100 µM,72 h,45
CCN(CC)CCCC(C)Nc1ccnc2cc(Cl)ccc12 (centres unmarked),viral replication,inhibitor,,Vero C1008,1 µM,,48.7
NC[C@@H]1O[C@H](O[C@H]2[C@@H](O)[C@H](O[C@@H]3[C@@H](O)[C@H](N)C[C@H](N)[C@H]3O[C@H]3O[C@H](CO)[C@@H](O)[C@H](O)[C@H]3N)O[C@@H]2CO)[C@H](N)[C@@H](O)[C@@H]1O,viral replication,,,Vero C1008,50 µM,,2
O=C(Nc1ccccc1F)c1cc2c(=O)n3ccccc3nc2n1Cc1ccccc1,viral replication,,,Vero,1 µM,,92.3
COCC(=O)Nc1c(I)c(C(=O)NCC(O)CO)c(I)c(C(=O)N(C)CC(O)CO)c1I (centres unmarked),viral replication,,,Vero C1008,50 µM,,2
CCC(CC)COC(=O)[C@H](C)N[P@](=O)(OC[C@H]1O[C@@](C#N)(c2ccc3c(N)ncnn23)[C@H](O)[C@@H]1O)Oc1ccccc1,viral replication,inhibitor,,Vero C1008,0.8 µM,,20
O=C(/C=C/c1ccc(O)c(O)c1/C=C/c1ccc(O)c(O)c1)O[C@H](Cc1ccc(O)c(O)c1)C(=O)O,cytopathic effect,,,Vero C1008,6.25 µM,,0
O=C(O)C1=CC(=C(c2ccc(O)c(C(=O)O)c2)c2ccc(O)c(C(=O)O)c2)C=CC1=O,viral replication,,,Vero C1008,50 µM,,80
CC(C)=CCC[C@](C)(O)[C@H]1CC[C@]2(C)[C@@H]1CC[C@@H]1[C@@]3(C)CCC(=O)C(C)(C)[C@@H]3CC[C@]12C,viral replication,inhibitor,,Calu-3,50 µM,,99.5
Cn1c(C(=O)Nc2ccc(Cl)cc2)cc2c(=O)n3ccccc3nc21,viral replication,,,Vero,0.1 µM,,37.7
CC(C)=CCc1c(O)ccc(C(=O)/C=C/c2ccc(O)cc2)c1O,cytopathic effect,inhibitor,,Vero C1008,50 µM,,0
C/C=C(/C)C(=O)O[C@H]1C(C)=C[C@]23C(=O)[C@@H](C=C(CO)[C@@H](O)[C@]12O)[C@H]1[C@@H](C[C@H]3C)C1(C)C,viral replication,inhibitor,,Vero C1008,1 µM,,47.4
CC1=C(C/C=C(\C)CC/C=C(\C)Cc2cccc3ccccc23)C(=O)c2ccccc2C1=O,viral replication,inhibitor,,VeroE6/TMPRSS2,100 µM,72 h,48
O=C(O[C@@H]1Cc2c(O)cc(O)cc2O[C@@H]1c1cc(O)c(O)c(O)c1)c1cc(O)c(O)c(O)c1,cytopathic effect,,,Vero C1008,25 µM,,25
COc1cc(-c2cc3c(c(=O)o2)C[C@]2(O)[C@@]4(C)C(=O)C=CC(C)(C)[C@]4(O)CC[C@@]2(C)O3)cc(OC)c1OC,viral replication,inhibitor,,Calu-3,50 µM,,101
Cc1cccn2c(=O)c3cc(C(=O)Nc4ccc(N(C)C)cc4)n(C)c3nc12,viral replication,,,Vero,10 µM,,94.2
CC1=C(C/C=C(\C)CC/C=C(\C)Cc2ccc(F)c3ccccc23)C(=O)c2ccccc2C1=O,viral replication,inhibitor,,VeroE6/TMPRSS2,100 µM,72 h,43
Cc1ccc(NC(=O)c2cc3c(=O)n4cccc(C)c4nc3n2C)cc1Cl,viral replication,,,Vero,0.1 µM,,67.4
CC1=C(/C=C/C(C)=C/C=C/C(C)=C/C(=O)O)C(C)(C)CCC1,viral replication,inhibitor,,Vero C1008,1 µM,,42.1
C[C@@H]1O[C@@H](O[C@H]2[C@H](O[C@H]3CC[C@]4(C)[C@H]5CC=C6[C@@H]7CC(C)(C)CC[C@]7(C(=O)OCc7ccccc7)CC[C@@]6(C)[C@]5(C)CC[C@H]4C3(C)C)O[C@H](CO)[C@@H](O[C@@H]3O[C@@H](C)[C@H](O)[C@@H](O)[C@H]3O)[C@@H]2O)[C@H](O)[C@H](O)[C@H]1O,viral replication,,,293T/ACE2,20 µM,,83.6
CC[C@H](C)[C@@H]1NC(=O)[C@@H](C)NC(=O)[C@H](C(C)C)NC(=O)C[C@H](/C=C/c2ccccc2)OC(=O)[C@H](C(C)C)NC1=O,viral replication,inhibitor,,Calu-3,50 µM,,3.01
CC(=O)c1cccc(NC(=O)c2cc3c(=O)n4ccccc4nc3n2C)c1,viral replication,,,Vero,10 µM,,96.4
COc1ccc(C[C@@H]2c3cc(Oc4cc(C[C@@H]5c6cc(O)c(OC)cc6CCN5C)ccc4O)c(OC)cc3CCN2C)cc1,cytopathic effect,inhibitor,,Vero C1008,25 µM,,0
Cc1cc(NC(=O)c2cc3c(=O)n4cccc(C)c4nc3n2C)ccc1Br,viral replication,,,Vero,10 nM,,8.19
Cc1cc(O)c(C=O)c2c1C(=O)Oc1c(cc3c(c1C)C(=O)CC(C)(C)O3)O2,viral replication,inhibitor,,Calu-3,50 µM,,99.5
C[C@@H]1O[C@@H](OC[C@H]2O[C@@H](Oc3c(-c4ccc(OCCO)c(OCCO)c4)oc4cc(OCCO)cc(O)c4c3=O)[C@H](O)[C@@H](O)[C@@H]2O)[C@H](O)[C@H](O)[C@H]1O,viral replication,,,Vero C1008,50 µM,,3
CC(C)CC(NC(=O)OCc1ccccc1)C(=O)NC(C(=O)NCC(=O)C=[N+]=[N-])C(C)C (centres unmarked),viral replication,inhibitor,,Vero C1008,1 µM,,95.8
CCc1ccc(NC(=O)c2cc3c(=O)n4ccccc4nc3n2C)cc1,viral replication,,,Vero,0.1 µM,,51.5
C=C[C@@](C)(/C=C/c1ccc(O)cc1)CCC=C(C)C,cytopathic effect,,,Vero C1008,100 µM,,0
O=C(NCCN1CCCC1)c1cc(-c2ccc(CN3CCOCC3)cc2)nc2ccc(F)cc12,viral replication,inhibitor,,Vero C1008,1 µM,,45.8
Cn1c(C(=O)Nc2ccc3c(c2)OCCO3)cc2c(=O)n3ccccc3nc21,viral replication,,,Vero,10 nM,,8
